Assays:
Influenza A virus [1] = assay: Antiviral activity against Influenza A virus A/PR/8/34(H1N1) infected in MDCK cells assessed as reduction in virus-induced cytopathic effect after 3 days by microscopic method; assay type: functional, organism-based, A/Puerto Rico/8/1934(H1N1)
How it was run: (§1)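 Semi-confluent MDCK cells were infected at an MOI of 0.0004 PFU/cell in Ultra-MDCK infection medium with 2 μg/mL TPCK-trypsin, together with compounds. After 3 days at 35 °C, CPE was scored by microscopy and confirmed by MTS formazan viability. EC50 is the concentration giving 50% inhibition of virus-induced CPE. Values are means of two to five independent tests.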

Influenza A virus [2] = assay: Antiviral activity against Influenza A virus A/PR/8/34(H1N1) infected in MDCK cells after 3 days by MTS assay; assay type: functional, organism-based, A/Puerto Rico/8/1934(H1N1); how it was run: as §1
H3N2 subtype [3] = assay: Antiviral activity against Influenza A virus A/HK/7/87(H3N2) infected in MDCK cells assessed as reduction in virus-induced cytopathic effect after 3 days by microscopic method; assay type: functional, organism-based; settings: A/Hong Kong/7/1987(H3N2), 72 h; how it was run: as §1
H3N2 subtype [4] = assay: Antiviral activity against Influenza A virus A/HK/7/87(H3N2) infected in MDCK cells after 3 days by MTS assay; assay type: functional, organism-based; settings: A/Hong Kong/7/1987(H3N2), 72 h; how it was run: as §1
Influenza B virus [5] = assay: Antiviral activity against Influenza B virus B/Ned/537/05 infected in MDCK cells assessed as reduction in virus-induced cytopathic effect after 3 days by microscopic method; assay type: functional, organism-based; settings: B/Ned/537/05, MDCK, 72 h
How it was run: (§2)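 Semi-confluent MDCK cells were infected at an MOI of 0.0004 PFU/cell in Ultra-MDCK infection medium with 2 μg/mL TPCK-trypsin, together with compounds. After 3 days at 35 °C, CPE was scored by microscopy and confirmed by MTS formazan viability. Values are means of two to five independent tests.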

Influenza B virus [6] = assay: Antiviral activity against Influenza B virus B/Ned/537/05 infected in MDCK cells after 3 days by MTS assay; assay type: functional, organism-based; settings: B/Ned/537/05, MDCK, 72 h; how it was run: as §2
MDCK = assay: Cytotoxicity against MDCK cells assessed as reduction in cell viability after 3 days by MTS assay; assay type: cell-based, Canis lupus familiaris; settings: dog, mdck, 72 h
[7] = Cytotoxicity against MDCK cells assessed as alteration in cell morphology after 3 days by microscopic method; assay type: cell-based, Canis lupus familiaris; settings: dog
How it was run: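 Mock-infected MDCK cells were treated with compounds in parallel with the antiviral assay, 3 days at 35 °C. MCC is the concentration causing minimal change in cell morphology by microscopy. CC50 is the 50% cytotoxic concentration by MTS formazan viability assay.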

Influenza A virus [8] = assay: Antiviral activity against Influenza A virus A/Virginia/ATCC3/2009(H1N1pdm) infected in MDCK cells assessed as reduction in virus-induced cytopathic effect after 3 days by microscopic method; assay type: functional, organism-based, Influenza A virus (A/Virginia/03/2009(H1N1)); settings: 72 h; how it was run: as §1
Influenza A virus [9] = assay: Antiviral activity against Influenza A virus A/Virginia/ATCC3/2009(H1N1pdm) infected in MDCK cells after 3 days by MTS assay; assay type: functional, organism-based, Influenza A virus (A/Virginia/03/2009(H1N1)); settings: 72 h; how it was run: as §1
Influenza B virus [10] = assay: Antiviral activity against Influenza B virus B/HK/05/72 infected in MDCK cells assessed as reduction in virus-induced cytopathic effect after 3 days by microscopic method; assay type: functional, organism-based; settings: B/Hong Kong/05/1972, MDCK, 72 h; how it was run: as §1
Influenza B virus [11] = assay: Antiviral activity against Influenza B virus B/HK/05/72 infected in MDCK cells after 3 days by MTS assay; assay type: functional, organism-based; settings: B/Hong Kong/05/1972, MDCK, 72 h; how it was run: as §1
[12] = Influenza A virus, A/Puerto Rico/8/1934(H1N1), MDCK, 72 h

SMILES	EC50 (Influenza A virus [1]; [12]) [µM]	EC50 (Influenza A virus [2]; [12]) [µM]	EC50 (H3N2 subtype [3]) [µM]	EC50 (H3N2 subtype [4]) [µM]	EC50 (Influenza B virus [5]) [µM]	EC50 (Influenza B virus [6]) [µM]	CC50 (MDCK) [µM]	MCC at 72 h [7] [µM]	EC50 (Influenza A virus [8]) [µM]	EC50 (Influenza A virus [9]) [µM]	EC50 (Influenza B virus [10]) [µM]	EC50 (Influenza B virus [11]) [µM]	EC50 (Influenza A virus [1]; mdck) [µM]	EC50 (Influenza A virus [2]; mdck) [µM]
NC12CC3CC(CC(C3)C1)C2 [AMANTADINE]	> 500	> 500	11	1.9	> 500	> 500	> 500	> 500						
CCCSC1=C(SCCC)C(=O)N(Cc2cn(C3C(=O)N[C@@H]4Cc5ccc(c(Cl)c5)Oc5cc6cc(c5O)Oc5ccc(cc5Cl)[C@@H](O[C@@H]5O[C@H](CO)[C@@H](O)[C@H](O)[C@H]5NC(C)=O)[C@H]5NC(=O)[C@H](NC(O)[C@@H]6NC(=O)[C@@H](NC4=O)c4cc(O)cc(c4)Oc4cc3ccc4O)c3ccc(O)c(c3)-c3c(O)cc(O)cc3[C@H](C(=O)O)NC5=O)nn2)C1=O (stereo not given in full)	> 100	> 100	> 100	> 100			22	20	> 100	> 100	> 100	> 100		
CCCCCCCCSC1=C(SCCCCCCCC)C(=O)N([C@H]2C(=O)N[C@@H]3Cc4ccc(c(Cl)c4)Oc4cc5cc(c4O)Oc4ccc(cc4Cl)[C@@H](O[C@@H]4O[C@H](CO)[C@@H](O)[C@H](O)[C@H]4NC(C)=O)[C@H]4NC(=O)[C@H](NC(O)[C@@H]5NC(=O)[C@@H](NC3=O)c3cc(O)cc(c3)Oc3cc2ccc3O)c2ccc(O)c(c2)-c2c(O)cc(O)cc2[C@H](C(=O)O)NC4=O)C1=O (stereo not given in full)	> 100	> 100	> 100	> 100			11	20	2.1	1.9	> 100	> 100		
CC(N)C12CC3CC(CC(C3)C1)C2 (stereo not given) [RIMANTADINE]	> 500	> 500	0.2		> 500	> 500	> 500	> 500						
CCCSC1=C(SCCC)C(=O)N([C@H]2C(=O)N[C@@H]3Cc4ccc(c(Cl)c4)Oc4cc5cc(c4O)Oc4ccc(cc4Cl)[C@@H](O[C@@H]4O[C@H](CO)[C@@H](O)[C@H](O)[C@H]4NC(C)=O)[C@H]4NC(=O)[C@H](NC(O)[C@@H]5NC(=O)[C@@H](NC3=O)c3cc(O)cc(c3)Oc3cc2ccc3O)c2ccc(O)c(c2)-c2c(O)cc(O)cc2[C@H](C(=O)O)NC4=O)C1=O (stereo not given in full)	> 100	> 100	> 100	> 100	> 100	7.2	18	20	1.8	2				
CCCCCCCCCCCCSC1=C(SCCCCCCCCCCCC)C(=O)N(CCOCCOCCOCCOCc2cn(C3C(=O)N[C@@H]4Cc5ccc(c(Cl)c5)Oc5cc6cc(c5O)Oc5ccc(cc5Cl)[C@@H](O[C@@H]5O[C@H](CO)[C@@H](O)[C@H](O)[C@H]5NC(C)=O)[C@H]5NC(=O)[C@H](NC(O)[C@@H]6NC(=O)[C@@H](NC4=O)c4cc(O)cc(c4)Oc4cc3ccc4O)c3ccc(O)c(c3)-c3c(O)cc(O)cc3[C@H](C(=O)O)NC5=O)nn2)C1=O (stereo not given in full)	> 100	13	> 100	2.4	> 100	> 100	79	20	> 100	2.8				
CCCCCCCCCCCCSC1=C(SCCCCCCCCCCCC)C(=O)N([C@H]2C(=O)N[C@@H]3Cc4ccc(c(Cl)c4)Oc4cc5cc(c4O)Oc4ccc(cc4Cl)[C@@H](O[C@@H]4O[C@H](CO)[C@@H](O)[C@H](O)[C@H]4NC(C)=O)[C@H]4NC(=O)[C@H](NC(O)[C@@H]5NC(=O)[C@@H](NC3=O)c3cc(O)cc(c3)Oc3cc2ccc3O)c2ccc(O)c(c2)-c2c(O)cc(O)cc2[C@H](C(=O)O)NC4=O)C1=O (stereo not given in full)	> 100	> 100	> 100	> 100	> 100	> 100	≤ 1.1	≤ 4	> 100	> 100				
CCCCCCCCCCCCSC1=C(SCCCCCCCCCCCC)C(=O)N(Cc2cn(C3C(=O)N[C@@H]4Cc5ccc(c(Cl)c5)Oc5cc6cc(c5O)Oc5ccc(cc5Cl)[C@@H](O[C@@H]5O[C@H](CO)[C@@H](O)[C@H](O)[C@H]5NC(C)=O)[C@H]5NC(=O)[C@H](NC(O)[C@@H]6NC(=O)[C@@H](NC4=O)c4cc(O)cc(c4)Oc4cc3ccc4O)c3ccc(O)c(c3)-c3c(O)cc(O)cc3[C@H](C(=O)O)NC5=O)nn2)C1=O (stereo not given in full)	> 100	> 100	> 100	> 100			75	100	> 100	> 100	> 100	> 100		
CCCCCCCCCCCCSC1=C(SCCC)C(=O)N([C@H]2C(=O)N[C@@H]3Cc4ccc(c(Cl)c4)Oc4cc5cc(c4O)Oc4ccc(cc4Cl)[C@@H](O[C@@H]4O[C@H](CO)[C@@H](O)[C@H](O)[C@H]4NC(C)=O)[C@H]4NC(=O)[C@H](NC(O)[C@@H]5NC(=O)[C@@H](NC3=O)c3cc(O)cc(c3)Oc3cc2ccc3O)c2ccc(O)c(c2)-c2c(O)cc(O)cc2[C@H](C(=O)O)NC4=O)C1=O (stereo not given in full)	> 100	10	7.3	6.8	8.9	7.3	29	≥ 20	5.1	8.2				
CC(=O)N[C@H]1[C@H]([C@H](O)[C@H](O)CO)OC(C(=O)O)=C[C@@H]1N=C(N)N [ZANAMIVIR]	0.041	0.19	20	3.2	0.0079	0.0062	> 100	> 100	1.9	30				
CC(=O)N[C@H]1[C@H](O[C@@H]2c3ccc(c(Cl)c3)Oc3cc4cc(c3O)Oc3ccc(cc3Cl)C[C@H]3NC(=O)C(n5cc(COCCOCCOCCOCCN6C(=O)C(SCCOCCOCCOCCO)=C(SCCOCCOCCOCCO)C6=O)nn5)c5ccc(O)c(c5)Oc5cc(O)cc(c5)[C@H](NC3=O)C(=O)N[C@H]4C(O)N[C@H]3C(=O)N[C@H]2C(=O)N[C@@H](C(=O)O)c2cc(O)cc(O)c2-c2cc3ccc2O)O[C@H](CO)[C@@H](O)[C@@H]1O (stereo not given in full)	> 100	> 100	> 100	23	> 100	42	≥ 32	> 100	> 100	> 100				
CC(=O)N[C@H]1[C@H](O[C@@H]2c3ccc(c(Cl)c3)Oc3cc4cc(c3O)Oc3ccc(cc3Cl)C[C@H]3NC(=O)C(n5cc(CN6C(=O)C(SC[C@H]7O[C@@H]8OC(C)(C)O[C@@H]8[C@H]8OC(C)(C)O[C@H]87)=C(SC[C@H]7O[C@@H]8OC(C)(C)O[C@@H]8[C@H]8OC(C)(C)O[C@H]87)C6=O)nn5)c5ccc(O)c(c5)Oc5cc(O)cc(c5)[C@H](NC3=O)C(=O)N[C@H]4C(O)N[C@H]3C(=O)N[C@H]2C(=O)N[C@@H](C(=O)O)c2cc(O)cc(O)c2-c2cc3ccc2O)O[C@H](CO)[C@@H](O)[C@@H]1O (stereo not given in full)	> 100	> 100	> 100	> 100			18	20	> 100	> 100	> 100	> 100		
NC(=O)c1ncn([C@@H]2O[C@H](CO)[C@@H](O)[C@H]2O)n1 [RIBAVIRIN]			13	5.9				> 100					8.4	9.1
CCCCCCCCSC1=C(SCCCCCCCC)C(=O)N(CCOCCOCCOCCOCc2cn(C3C(=O)N[C@@H]4Cc5ccc(c(Cl)c5)Oc5cc6cc(c5O)Oc5ccc(cc5Cl)[C@@H](O[C@@H]5O[C@H](CO)[C@@H](O)[C@H](O)[C@H]5NC(C)=O)[C@H]5NC(=O)[C@H](NC(O)[C@@H]6NC(=O)[C@@H](NC4=O)c4cc(O)cc(c4)Oc4cc3ccc4O)c3ccc(O)c(c3)-c3c(O)cc(O)cc3[C@H](C(=O)O)NC5=O)nn2)C1=O (stereo not given in full)	1.3	2	0.92	≤ 0.8			19	≥ 4	≤ 1.4	≤ 0.8	> 20	> 20		
